From ChEMBL document CHEMBL4014308, “Amphiphilic Tobramycin-Lysine Conjugates Sensitize Multidrug Resistant Gram-Negative Bacteria to Rifampicin and Minocycline” (J Med Chem, 2017)
Activity calls are given as the source filed them. The calls are words filed in the database; no cut-off is given here.

Key:
Assay type in all cases: functional
Staphylococcus aureus [1] = experiment: Antibacterial activity against Staphylococcus aureus ATCC 29213 after 18 hrs by microtiter dilution assay; settings: ATCC 29213, 18 h
How it was run: (§1)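 Broth microdilution following CLSI guidelines. An overnight culture was adjusted to 0.5 McFarland in saline, then diluted 1:50 in Mueller-Hinton broth. This inoculum was added in equal volume to 2-fold serial dilutions of agent in MHB and incubated 18 h at 37 °C. MIC was the lowest concentration with no visible growth.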

Staphylococcus aureus [2] = experiment: Antibacterial activity against methicillin resistant Staphylococcus aureus ATCC 33592 after 18 hrs by microtiter dilution assay; settings: ATCC 33592, 18 h; how it was run: as §1
[3] = test system: Staphylococcus epidermidis; experiment: Antibacterial activity against methicillin-susceptible Staphylococcus epidermidis isolate CANWARD-2008 81388 after 18 hrs by microtiter dilution assay; settings: isolate CANWARD-2008 81388, 18 h; how it was run: as §1
[4] = test system: Staphylococcus epidermidis; experiment: Antibacterial activity against methicillin-resistant Staphylococcus epidermidis isolate CAN-ICU 61589 after 18 hrs by microtiter dilution assay; settings: isolate CAN-ICU 61589, 18 h; how it was run: as §1
Enterococcus faecalis = experiment: Antibacterial activity against Enterococcus faecalis ATCC 29212 after 18 hrs by microtiter dilution assay; settings: ATCC 29212, 18 h
How it was run: (§2)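 Broth microdilution per CLSI. Overnight culture adjusted to 0.5 McFarland in saline, diluted 1:50 in Mueller-Hinton broth, and added to an equal volume of 2-fold serial compound dilutions in MHB. Incubated 18 h at 37 °C. MIC taken as the lowest concentration with no visible growth.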

Enterococcus faecium = experiment: Antibacterial activity against Enterococcus faecium ATCC 27270 after 18 hrs by microtiter dilution assay; settings: ATCC 27270, 18 h; how it was run: as §2
Streptococcus pneumoniae = experiment: Antibacterial activity against Streptococcus pneumoniae ATCC 49619 after 18 hrs by microtiter dilution assay; settings: ATCC 49619, 18 h; how it was run: as §2
Escherichia coli [5] = experiment: Antibacterial activity against Escherichia coli ATCC 25922 after 18 hrs by microtiter dilution assay; settings: ATCC 25922, 18 h; how it was run: as §1
Escherichia coli [6] = experiment: Antibacterial activity against gentamicin-resistant Escherichia coli isolate CAN-ICU 61714 after 18 hrs by microtiter dilution assay; settings: isolate CAN-ICU 61714, 18 h; how it was run: as §1
Escherichia coli [7] = experiment: Antibacterial activity against amikacin-resistant Escherichia coli isolate CAN-ICU 63074 after 18 hrs by microtiter dilution assay; settings: isolate CAN-ICU 63074, 18 h; how it was run: as §1
Escherichia coli [8] = experiment: Antibacterial activity against gentamicin/tobramycin/ciprofloxacin-resistant Escherichia coli isolate CANWARD-2011 97615 harboring AAC3-2A after 18 hrs by microtiter dilution assay; settings: isolate CANWARD-2011 97615, 18 h; how it was run: as §1
Pseudomonas aeruginosa [9] = experiment: Antibacterial activity against Pseudomonas aeruginosa ATCC 27853 after 18 hrs by microtiter dilution assay; settings: ATCC 27853, 18 h; how it was run: as §2
Pseudomonas aeruginosa [10] = experiment: Antibacterial activity against gentamicin-resistant Pseudomonas aeruginosa isolate CAN-ICU 62308 after 18 hrs by microtiter dilution assay; settings: isolate CAN-ICU 62308, 18 h; how it was run: as §1
Pseudomonas aeruginosa [11] = experiment: Antibacterial activity against gentamicin/tobramycin-resistant Pseudomonas aeruginosa isolate CANWARD-2011 96846 after 18 hrs by microtiter dilution assay; settings: isolate CANWARD-2011 96846, 18 h; how it was run: as §1
[12] = test system: Stenotrophomonas maltophilia; experiment: Antibacterial activity against Stenotrophomonas maltophilia isolate CAN-ICU 62584 after 18 hrs by microtiter dilution assay; settings: isolate CAN-ICU 62584, 18 h; how it was run: as §2
Acinetobacter baumannii = experiment: Antibacterial activity against Acinetobacter baumannii isolate CAN-ICU 63169 after 18 hrs by microtiter dilution assay; settings: isolate CAN-ICU 63169, 18 h; how it was run: as §2
Klebsiella pneumoniae = experiment: Antibacterial activity against Klebsiella pneumoniae ATCC 13883 after 18 hrs by microtiter dilution assay; settings: ATCC 13883, 18 h; how it was run: as §2
Pseudomonas aeruginosa [13] = experiment: Antibacterial activity against Pseudomonas aeruginosa PAO1 after 18 hrs by microtiter dilution assay; settings: PAO1, 18 h; how it was run: as §1
Pseudomonas aeruginosa [14] = experiment: Antibacterial activity against multidrug/extremely drug-resistant/colistin-susceptible Pseudomonas aeruginosa isolate 100036 after 18 hrs by microtiter dilution assay; settings: isolate 100036, 18 h; how it was run: as §1
Pseudomonas aeruginosa [15] = experiment: Antibacterial activity against multidrug/extremely drug-resistant/colistin-susceptible Pseudomonas aeruginosa isolate 101885 after 18 hrs by microtiter dilution assay; settings: isolate 101885, 18 h; how it was run: as §1
Pseudomonas aeruginosa [16] = experiment: Antibacterial activity against multidrug/extremely drug-resistant/colistin-susceptible Pseudomonas aeruginosa isolate P259-96918 after 18 hrs by microtiter dilution assay; settings: isolate P259-96918, 18 h; how it was run: as §1
Pseudomonas aeruginosa [17] = experiment: Antibacterial activity against multidrug/extremely drug-resistant/colistin-susceptible Pseudomonas aeruginosa isolate P262-101856 after 18 hrs by microtiter dilution assay; settings: isolate P262-101856, 18 h; how it was run: as §1
Pseudomonas aeruginosa [18] = experiment: Antibacterial activity against multidrug/extremely drug-resistant/colistin-susceptible Pseudomonas aeruginosa isolate P264-104354 after 18 hrs by microtiter dilution assay; settings: isolate P264-104354, 18 h; how it was run: as §1
Pseudomonas aeruginosa [19] = experiment: Antibacterial activity against multidrug/extremely drug-resistant/colistin-resistant Pseudomonas aeruginosa isolate 91433 after 18 hrs by microtiter dilution assay; settings: isolate 91433, 18 h; how it was run: as §1
Pseudomonas aeruginosa [20] = experiment: Antibacterial activity against multidrug/extremely drug-resistant/colistin-resistant Pseudomonas aeruginosa isolate 101243 after 18 hrs by microtiter dilution assay; settings: isolate 101243, 18 h; how it was run: as §1
Pseudomonas aeruginosa [21] = experiment: Synergistic antibacterial activity against Pseudomonas aeruginosa PAO1 after 18 hrs in presence of minocycline by checkerboard assay
How it was run: (§3)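 Checkerboard in MHB: antibiotic diluted along one axis and adjuvant along the other (10 × 7 matrix). Inoculum was a 1:50 dilution in MHB of a 0.5 McFarland saline suspension; incubated 18 h at 37 °C. Each FIC = concentration in the no-growth well divided by the MIC alone; FIC index = sum of both FICs. ≤0.5 synergy, 0.5–4 no interaction, ≥4 antagonism.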

Pseudomonas aeruginosa [22] = experiment: Synergistic antibacterial activity against Pseudomonas aeruginosa PAO1 after 18 hrs in presence of rifampicin by checkerboard assay; how it was run: as §3

SMILES | MIC (Staphylococcus aureus [1]) | MIC (Staphylococcus aureus [2]) | MIC [3] | MIC [4] | MIC (Enterococcus faecalis) | MIC (Enterococcus faecium) | MIC (Streptococcus pneumoniae) | MIC (Escherichia coli [5]) | MIC (Escherichia coli [6]) | MIC (Escherichia coli [7]) | MIC (Escherichia coli [8]) | MIC (Pseudomonas aeruginosa [9]) | MIC (Pseudomonas aeruginosa [10]) | MIC (Pseudomonas aeruginosa [11]) | MIC [12] | MIC (Acinetobacter baumannii) | MIC (Klebsiella pneumoniae) | MIC (Pseudomonas aeruginosa [13]) | MIC (Pseudomonas aeruginosa [14]) | MIC (Pseudomonas aeruginosa [15]) | also measured
Cl.Cl.Cl.Cl.Cl.Cl.Cl.NCCCC[C@H](N)C(=O)N(CCCCCCCCOC1[C@@H](O[C@H]2O[C@H](CO)[C@@H](O)[C@H](N)[C@H]2O)[C@H](N)C[C@H](N)[C@H]1O[C@H]1O[C@H](CN)[C@@H](O)C[C@H]1N)Cc1c2ccccc2c(Cl)c2ccccc12 (single isomer, unassigned) | 16 µg/mL | 16 µg/mL | 8 µg/mL | 8 µg/mL | 64 µg/mL | 16 µg/mL | 128 µg/mL | 16 µg/mL | 32 µg/mL | 128 µg/mL | 32 µg/mL | > 128 µg/mL | 16 µg/mL | 64 µg/mL | > 128 µg/mL | > 128 µg/mL | > 128 µg/mL | 128 µg/mL | 512 µg/mL | 64 µg/mL | MIC (Pseudomonas aeruginosa [16]): 512 µg/mL; MIC (Pseudomonas aeruginosa [17]): 128 µg/mL; MIC (Pseudomonas aeruginosa [18]): 256 µg/mL; MIC (Pseudomonas aeruginosa [19]): 8 µg/mL; MIC (Pseudomonas aeruginosa [20]): 32 µg/mL; Activity (Pseudomonas aeruginosa [21]): Active; Activity (Pseudomonas aeruginosa [22]): Active
Cl.Cl.Cl.Cl.Cl.Cl.Cl.NCCCC[C@H](N)C(=O)N(CCCCO[C@@H]1[C@@H](O[C@H]2O[C@H](CO)[C@@H](O)[C@H](N)[C@H]2O)[C@H](N)C[C@H](N)[C@H]1O[C@H]1O[C@H](CN)[C@@H](O)C[C@H]1N)Cc1c2ccccc2c(Cl)c2ccccc12 | 64 µg/mL | 64 µg/mL | 16 µg/mL | 32 µg/mL | > 128 µg/mL | > 128 µg/mL | > 128 µg/mL | 32 µg/mL | 64 µg/mL | 64 µg/mL | 64 µg/mL | > 128 µg/mL | 64 µg/mL | > 128 µg/mL | > 128 µg/mL | > 128 µg/mL | 128 µg/mL | > 512 µg/mL | > 512 µg/mL | 256 µg/mL | MIC (Pseudomonas aeruginosa [16]): > 512 µg/mL; MIC (Pseudomonas aeruginosa [17]): > 512 µg/mL; MIC (Pseudomonas aeruginosa [18]): > 512 µg/mL; MIC (Pseudomonas aeruginosa [19]): 32 µg/mL; MIC (Pseudomonas aeruginosa [20]): 256 µg/mL; Activity (Pseudomonas aeruginosa [21]): inactive; Activity (Pseudomonas aeruginosa [22]): inactive
